This passage reports EC50 results from ChEMBL document CHEMBL1132281, “Compounds that activate the mouse melanocortin-1 receptor identified by screening a small molecule library based upon the beta-turn” (J Med Chem, 1999).

Structures are written as SMILES.

Melanocyte-stimulating hormone receptor, sequence (Q01727 whole entry): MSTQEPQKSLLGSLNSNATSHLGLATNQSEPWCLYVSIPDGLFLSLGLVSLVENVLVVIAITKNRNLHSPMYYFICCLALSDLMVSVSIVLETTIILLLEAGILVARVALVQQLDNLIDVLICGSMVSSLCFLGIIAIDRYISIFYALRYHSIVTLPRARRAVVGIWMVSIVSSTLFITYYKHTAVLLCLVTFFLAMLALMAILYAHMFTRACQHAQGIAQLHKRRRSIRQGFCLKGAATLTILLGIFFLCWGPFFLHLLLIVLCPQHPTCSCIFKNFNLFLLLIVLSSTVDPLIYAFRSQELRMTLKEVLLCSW

This assay addresses Melanocyte-stimulating hormone receptor (Mus musculus, UniProt Q01727). Put plainly: Agonistic activity against mouse Melanocortin 1 receptor (mMC1R). The class given is functional. A digest of the protocol: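 HEK-293 cells (DMEM, 10% fetal calf serum) stably expressing the mouse receptor (pCDNA3, G418 selection) were transfected with a CRE/β-galactosidase reporter. At 48 h post-transfection, cells were stimulated for 6 h in DMEM with 0.1 mg/mL BSA and 0.1 mM IBMX, at 10^-4 to 10^-10 M in triplicate. Lysates were read with ONPG at 37° (OD405), and the data were normalized to protein (OD595) and to forskolin (10^-4 M).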
For `CC(=O)N[C@@H](Cc1c[nH]cn1)C(=O)N[C@H](Cc1ccccc1)C(=O)NCC(=O)N[C@H](Cc1c[nH]c2ccccc12)C(N)=O`, the EC50 was greater than 100 µM.
Compound `CC(=O)N[C@H](Cc1ccccc1)C(=O)N[C@@H](CCCCN)C(=O)N[C@H](Cc1c[nH]c2ccccc12)C(N)=O` registered a half-maximal effective concentration (EC50) greater than 100 µM.
For `CC(=O)N[C@@H](Cc1c[nH]cn1)C(=O)N[C@H](Cc1ccccc1)C(=O)N[C@@H](CCC(N)=O)C(=O)N[C@H](Cc1c[nH]c2ccccc12)C(N)=O`, the EC50 came to 100 µM.
`CC(=O)N[C@@H](Cc1c[nH]cn1)C(=O)N[C@H](Cc1ccccc1)C(=O)N[C@@H](CCCCN)C(=O)N[C@H](Cc1c[nH]c2ccccc12)C(N)=O` registered an EC50 greater than 100 µM.
On to `O=C1[C@H]2CCCN2C(=O)C(Cc2ccc3ccccc3c2)SCCN1CCc1c[nH]c2ccccc12` (stereo not given in full), for which the EC50 turned out to be 42.5 µM.
The compound `CC(=O)N[C@H](Cc1ccccc1)C(=O)N[C@@H](C)C(=O)N[C@H](Cc1c[nH]c2ccccc12)C(N)=O` registered a concentration giving a half-maximal response (EC50) greater than 100 µM.
The result for `NCCCC[C@H]1NC(=O)[C@H](Cc2c[nH]c3ccccc23)SCCN(CCc2ccccc2)C1=O` reads 63.4 µM; that for `CC(=O)N[C@H](Cc1ccccc1)C(=O)N[C@@H](CCC(N)=O)C(=O)N[C@H](Cc1c[nH]c2ccccc12)C(N)=O`, 100 µM.
In the case of `CC(=O)N[C@H](Cc1ccccc1)C(=O)NCC(=O)N[C@H](Cc1c[nH]c2ccccc12)C(N)=O`, the midpoint of the response, the EC50, lay at 100 µM.
In turn, `CC(=O)N[C@@H](Cc1cnc[nH]1)C(=O)N[C@H](Cc1ccccc1)C(=O)N[C@@H](C)C(=O)N[C@H](Cc1c[nH]c2ccccc12)C(N)=O` came in with a half-maximal effective concentration (EC50) greater than 100 µM.
